Test results: ChEMBL document CHEMBL1156818, “Rational design of indoleamine 2,3-dioxygenase inhibitors” (J Med Chem, 2010); call rule not given here

Experiments:
[1] = target: Tryptophan 2,3-dioxygenase (Mus musculus, UniProt P48776); test: Inhibition of mouse recombinant TDO expressed in mouse P815B cells assessed as blockade of tryptophan degradation by HPLC; type: cell-based
[2] = (§1) Cytotoxicity against HEK293 cells expressing human recombinant IDO by MTT assay; type: cell-based; details: human, HEK293 cells expressing human recombinant IDO; read-out: LD50 (the source's name)
Procedure, shortened: (§2)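 Cells (2 × 10⁵/well) incubated 8 h at 37 °C in HBSS with 80 μM L-Trp and compound titrated 0.312–80 μM or 1.56–400 μM. Supernatant was removed; the remaining cells received culture medium (Iscove, 10% FCS, amino acids) plus MTT for 3-4 h at 37 °C.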

[3] = target: T1, Indoleamine 2,3-dioxygenase 1 (Homo sapiens, UniProt P14902)
T1 sequence (P14902 whole entry): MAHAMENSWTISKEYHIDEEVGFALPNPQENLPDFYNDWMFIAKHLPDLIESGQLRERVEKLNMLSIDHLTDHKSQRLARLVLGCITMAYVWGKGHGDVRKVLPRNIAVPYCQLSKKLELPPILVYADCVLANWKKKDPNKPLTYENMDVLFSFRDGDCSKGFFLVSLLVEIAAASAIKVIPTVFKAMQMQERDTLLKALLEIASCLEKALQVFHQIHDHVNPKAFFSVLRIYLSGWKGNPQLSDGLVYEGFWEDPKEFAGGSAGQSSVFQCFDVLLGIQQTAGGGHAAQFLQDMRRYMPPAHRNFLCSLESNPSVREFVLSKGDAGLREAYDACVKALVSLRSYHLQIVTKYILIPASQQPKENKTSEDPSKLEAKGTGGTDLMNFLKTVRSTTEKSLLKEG

[4] = target: Indoleamine 2,3-dioxygenase 1 (Mus musculus, UniProt P28776); test: Inhibition of mouse recombinant IDO expressed in mouse P815B cells assessed as blockade of tryptophan degradation by HPLC; type: cell-based
Chain of Indoleamine 2,3-dioxygenase 1 (Mus musculus, UniProt P28776) (P28776 whole entry): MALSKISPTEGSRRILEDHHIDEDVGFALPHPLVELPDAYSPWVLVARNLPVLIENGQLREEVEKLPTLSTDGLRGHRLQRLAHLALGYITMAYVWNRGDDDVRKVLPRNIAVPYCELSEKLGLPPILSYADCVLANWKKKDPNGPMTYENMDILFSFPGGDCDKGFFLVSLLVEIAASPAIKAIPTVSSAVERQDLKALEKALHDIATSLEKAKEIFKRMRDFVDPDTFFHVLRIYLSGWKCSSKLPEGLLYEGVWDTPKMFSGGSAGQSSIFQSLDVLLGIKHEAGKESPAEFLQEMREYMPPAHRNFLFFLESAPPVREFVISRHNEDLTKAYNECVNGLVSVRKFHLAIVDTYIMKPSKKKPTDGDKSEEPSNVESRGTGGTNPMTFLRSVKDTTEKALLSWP

[5] = Cytotoxicity against mouse P815B cells expressing mouse recombinant TDO by MTT assay; type: cell-based; details: for CC50: mouse, P815B cells expressing mouse recombinant TDO, read-out: LD50 (the source's name); procedure, shortened: as §2
[6] = Cytotoxicity against mouse P815B cells expressing mouse recombinant IDO by MTT assay; type: cell-based; details: read-out: LD50 (the source's name); procedure, shortened: as §2
[7] = target: T1, Indoleamine 2,3-dioxygenase 1; test: Inhibition of human recombinant IDO expressed in HEK293 cells assessed as blockade of tryptophan degradation by HPLC; type: cell-based
HEK293 = test: as §1; type: cell-based; details: Homo sapiens, HEK293; procedure, shortened: as §2

Chain of Tryptophan 2,3-dioxygenase (P48776 whole entry): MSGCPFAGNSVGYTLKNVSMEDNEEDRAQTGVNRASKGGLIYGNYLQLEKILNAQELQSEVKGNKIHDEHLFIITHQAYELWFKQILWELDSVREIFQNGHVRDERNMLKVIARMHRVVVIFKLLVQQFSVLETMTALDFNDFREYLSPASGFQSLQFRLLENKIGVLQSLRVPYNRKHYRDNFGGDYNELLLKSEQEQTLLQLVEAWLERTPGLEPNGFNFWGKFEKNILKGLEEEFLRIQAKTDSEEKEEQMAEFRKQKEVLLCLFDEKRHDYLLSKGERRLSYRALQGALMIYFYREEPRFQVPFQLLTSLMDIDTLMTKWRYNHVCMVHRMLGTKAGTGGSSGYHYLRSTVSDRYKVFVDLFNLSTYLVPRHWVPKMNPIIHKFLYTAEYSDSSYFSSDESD

CC(C)/N=C1/C=C(C2=C/C(=N\C(C)C)c3ccccc3C2=O)C(=O)c2ccccc21
IC50 [1]: > 50 µM
CC50 [2]: 50 µM
IC50 ([3]; read-out: IC50): 0.45 µM
IC50 ([4]; read-out: IC50): > 50 µM
CC50 [5]: 100 µM
CC50 [6]: 50 µM
IC50 [7]: 25 µM

C[C@H](N)C(=O)Nc1ccc(O)c2ccccc12
IC50 ([3]; read-out: IC50): 60 µM

SC1Nc2ccccc2S1 (centres undefined)
IC50 [1]: > 80 µM
LD50 (HEK293): > 80 µM
IC50 ([3]; read-out: IC50): 50 µM
IC50 ([4]; read-out: IC50): 20 µM
LD50 ([5]; Mus musculus, P815B): > 80 µM
CC50 [6]: > 80 µM
IC50 [7]: 7 µM

SC1Nc2ccccc2N1
IC50 [3]: Not Active

CCNc1ccc(O)c2ncccc12
IC50 ([3]; read-out: IC50): 40 µM
IC50 ([4]; p815b): Not Active
CC50 [6]: 20 µM

Nc1ccc(O)c2ncccc12
IC50 [1]: 5 µM
IC50 ([3]; read-out: IC50): 3 µM
IC50 ([4]; read-out: IC50): 1 µM
CC50 [5]: 5 µM
CC50 [6]: 2.5 µM

Nc1ccc(Nc2ccccc2)cc1
IC50 ([3]; read-out: IC50): 400 µM

SC1Nc2cc(Cl)ccc2S1 (centres undefined)
IC50 ([3]; read-out: IC50): 50 µM

c1ccc(-c2cnn[nH]2)cc1
IC50 [1]: > 400 µM
CC50 [2]: > 400 µM
IC50 ([4]; read-out: IC50): 5 µM
CC50 [5]: > 400 µM
CC50 [6]: > 80 µM

CCC(CC)Nc1ccc(O)c2ccccc12
IC50 ([3]; read-out: IC50): 3.5 µM

CC(C)(C)Nc1ccc(O)c2ccccc12
IC50 ([3]; read-out: IC50): 4 µM
IC50 ([4]; p815b): Not Active
CC50 [6]: 20 µM

Cn1cc(C[C@H](N)C(=O)O)c2ccccc21 [(L)-1-METHYLTRYPTOPHAN]
IC50 [1]: > 400 µM
CC50 [2]: > 400 µM
CC50 [5]: > 400 µM
CC50 [6]: > 1000 µM

CCN(CC)CCNc1ccc(O)c2ccccc12
IC50 ([3]; read-out: IC50): 3 µM

Oc1ccc(NCc2ccccc2)c2ccccc12
IC50 ([3]; read-out: IC50): 2.5 µM

CSC1Nc2ccccc2S1 (centres undefined)
IC50 [3]: Not Active

OC1c2ccccc2-c2ccccc21
IC50 ([3]; read-out: IC50): > 1000 µM

CNc1ccc(O)c2ccccc12
IC50 ([3]; read-out: IC50): 12.5 µM

Nc1ccc(O)c2ccccc12
IC50 ([3]; read-out: IC50): 6 µM
IC50 ([4]; p815b): Not Active
CC50 [6]: 2 µM

CCC(CC)/N=C1/C=C(C2=C/C(=N\C(CC)CC)c3ccccc3C2=O)C(=O)c2ccccc21
IC50 [1]: > 50 µM
CC50 [2]: > 400 µM
IC50 ([3]; read-out: IC50): 0.52 µM
IC50 ([4]; read-out: IC50): > 200 µM
CC50 [5]: 100 µM
CC50 [6]: 200 µM
IC50 [7]: 50 µM

c1cncc(-c2c[nH]nn2)c1
IC50 ([3]; read-out: IC50): 680 µM

OC1Nc2ccccc2N1
IC50 [3]: Not Active

COc1ccc(N)c2ccccc12
IC50 ([3]; read-out: IC50): 5.5 µM

CN(C)CSC1Nc2ccccc2S1 (centres undefined)
IC50 ([3]; read-out: IC50): 50 µM

O=C1c2ccccc2-c2ccccc21
IC50 ([3]; read-out: IC50): > 200 µM

Oc1cccc2[nH]c3ccccc3c12
IC50 ([3]; read-out: IC50): 400 µM

CC1=C/C(=N\C(C)C)c2ccccc2C1=O
IC50 [1]: 6.3 µM
CC50 [2]: 50 µM
IC50 ([3]; read-out: IC50): 0.2 µM
IC50 ([4]; read-out: IC50): 4 µM
CC50 [5]: 10 µM
CC50 [6]: 15 µM
IC50 [7]: > 50 µM

CCNc1ccc(O)c2ccccc12
IC50 [1]: > 50 µM
CC50 [2]: 200 µM
CC50 [5]: 50 µM
CC50 [6]: 400 µM

O=C(c1ccccc1)c1cccc(O)c1
IC50 ([3]; read-out: IC50): 500 µM

CN(C)CSc1nc(-c2ccccc2)cs1
IC50 ([3]; read-out: IC50): > 1000 µM

Nc1nc(-c2ccccc2)cs1
IC50 ([3]; read-out: IC50): 1000 µM

OC1Nc2ccccc2S1 (centres undefined)
IC50 [3]: Not Active

CC(C)Nc1ccc(O)c2ccccc12
IC50 [1]: > 15 µM
CC50 [2]: 100 µM
IC50 ([3]; read-out: IC50): 2.5 µM
IC50 ([4]; read-out: IC50): 30 µM
CC50 [5]: 15 µM
CC50 [6]: > 80 µM
IC50 [7]: 12.5 µM

OCCOc1ccc(O)c2ccccc12
IC50 ([3]; read-out: IC50): 12.5 µM

c1cc(-c2cnn[nH]2)ccn1
IC50 ([3]; read-out: IC50): 5 µM
IC50 ([4]; p815b): Not Active
CC50 [6]: 200 µM

O=C(c1ccccc1)c1ccccc1 [BENZOPHENONE]
IC50 ([3]; read-out: IC50): 1000 µM

CC(C)Nc1ccc(O)c2ncccc12
IC50 ([3]; read-out: IC50): 15 µM
IC50 ([4]; p815b): Not Active
CC50 [6]: > 200 µM

CC(C)CNc1ccc(O)c2ccccc12
IC50 ([3]; read-out: IC50): 25 µM

Nc1ccc2c(c1)SC(S)N2 (centres undefined)
IC50 [3]: Not Active

O=C(Nc1ccc(O)c2ccccc12)[C@@H]1CCCN1
IC50 ([3]; read-out: IC50): 200 µM

Oc1cccc2cccnc12 [OXYQUINOLINE]
IC50 ([3]; read-out: IC50): 750 µM

NCCNc1ccc(O)c2ccccc12
IC50 ([3]; read-out: IC50): 44 µM

OC1Cc2ccccc2N1 (centres undefined)
IC50 [3]: Not Active

C[C@@H](N)C(=O)Nc1ccc(O)c2ccccc12
IC50 ([3]; read-out: IC50): 90 µM

NCCCNc1ccc(O)c2ccccc12
IC50 ([3]; read-out: IC50): 5 µM

Oc1ccc(NC2CCCCC2)c2ccccc12
IC50 ([3]; read-out: IC50): 15 µM

CN1c2ccccc2SC1S (centres undefined)
IC50 [3]: Not Active

Oc1ccc(Cl)cc1Cc1cc(Cl)ccc1O [DICHLOROPHEN]
IC50 ([4]; p815b): Not Active
CC50 [6]: 0.2 µM

CCCNc1ccc(O)c2ccccc12
IC50 ([3]; read-out: IC50): 4.5 µM
IC50 ([4]; p815b): Not Active
CC50 [6]: 20 µM

NC1Nc2ccccc2S1 (centres undefined)
IC50 [3]: Not Active

CN(C)c1ccc(O)c2ccccc12
IC50 ([3]; read-out: IC50): 1000 µM

N[C@@H](CO)C(=O)Nc1ccc(O)c2ccccc12
IC50 ([3]; read-out: IC50): 400 µM

Nc1ccccc1Oc1ccccc1
IC50 ([3]; read-out: IC50): > 1000 µM

Oc1ccc(O)c2ccccc12
IC50 [1]: > 10 µM
CC50 [2]: 40 µM
CC50 [5]: 10 µM
CC50 [6]: 40 µM

NCC(=O)Nc1ccc(O)c2ccccc12
IC50 ([3]; read-out: IC50): 105 µM

Sc1nc(-c2ccccc2)cs1
IC50 [1]: > 80 µM
CC50 [2]: > 80 µM
IC50 ([4]; read-out: IC50): 20 µM
CC50 [5]: > 80 µM
CC50 [6]: > 80 µM
